Laboratory results taken from ChEMBL document CHEMBL1641514, “Drug metabolism-based design, synthesis, and bioactivities of 1-(2,6-dimethylphenoxy)-2-(3,4-dimethoxyphenylethylamino)propane hydrochloride (DDPH) analogs as α₁-adrenoceptors antagonists” (Bioorg Med Chem, 2011).

Legend:
[1] = molecular target: T1, Adrenergic receptor alpha-1 (Rattus norvegicus, UniProt P15823+P23944+P43140); test: Antagonist activity at alpha1 adrenergic receptor in Sprague-Dawley rat anococcygeus smooth muscle assessed as inhibition of phenylepinephrine-induced muscle contraction treated 20 mins before phenylepinephrine challenge; assay type: functional
T1 sequence (P15823 whole entry): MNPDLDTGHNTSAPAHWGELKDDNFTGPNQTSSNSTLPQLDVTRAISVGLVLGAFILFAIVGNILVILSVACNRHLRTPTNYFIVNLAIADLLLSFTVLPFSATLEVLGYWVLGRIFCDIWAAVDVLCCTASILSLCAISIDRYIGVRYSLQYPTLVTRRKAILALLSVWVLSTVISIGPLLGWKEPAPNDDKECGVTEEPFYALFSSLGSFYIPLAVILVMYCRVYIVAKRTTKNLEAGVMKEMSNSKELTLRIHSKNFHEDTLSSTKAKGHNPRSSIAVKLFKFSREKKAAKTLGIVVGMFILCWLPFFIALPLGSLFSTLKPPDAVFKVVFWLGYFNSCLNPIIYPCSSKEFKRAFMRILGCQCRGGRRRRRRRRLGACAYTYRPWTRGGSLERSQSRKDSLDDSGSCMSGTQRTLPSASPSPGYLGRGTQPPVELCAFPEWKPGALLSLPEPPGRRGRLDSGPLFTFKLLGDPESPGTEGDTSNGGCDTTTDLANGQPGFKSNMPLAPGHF
T1 sequence (P23944 whole entry): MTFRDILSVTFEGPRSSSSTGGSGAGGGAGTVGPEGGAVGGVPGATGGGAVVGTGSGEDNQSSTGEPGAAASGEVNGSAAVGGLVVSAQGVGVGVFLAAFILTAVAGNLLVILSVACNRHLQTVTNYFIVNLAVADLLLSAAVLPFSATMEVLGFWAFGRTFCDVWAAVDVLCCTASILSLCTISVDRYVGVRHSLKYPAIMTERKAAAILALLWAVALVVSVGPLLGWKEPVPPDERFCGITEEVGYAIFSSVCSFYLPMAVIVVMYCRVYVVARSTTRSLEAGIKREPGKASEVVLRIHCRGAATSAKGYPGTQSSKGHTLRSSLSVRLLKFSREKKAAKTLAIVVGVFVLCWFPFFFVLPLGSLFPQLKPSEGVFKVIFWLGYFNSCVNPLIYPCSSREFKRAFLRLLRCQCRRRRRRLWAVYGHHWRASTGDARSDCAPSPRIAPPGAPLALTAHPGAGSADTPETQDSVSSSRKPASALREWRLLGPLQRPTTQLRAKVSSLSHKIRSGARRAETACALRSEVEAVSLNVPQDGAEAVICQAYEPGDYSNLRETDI
T1 sequence (P43140 whole entry): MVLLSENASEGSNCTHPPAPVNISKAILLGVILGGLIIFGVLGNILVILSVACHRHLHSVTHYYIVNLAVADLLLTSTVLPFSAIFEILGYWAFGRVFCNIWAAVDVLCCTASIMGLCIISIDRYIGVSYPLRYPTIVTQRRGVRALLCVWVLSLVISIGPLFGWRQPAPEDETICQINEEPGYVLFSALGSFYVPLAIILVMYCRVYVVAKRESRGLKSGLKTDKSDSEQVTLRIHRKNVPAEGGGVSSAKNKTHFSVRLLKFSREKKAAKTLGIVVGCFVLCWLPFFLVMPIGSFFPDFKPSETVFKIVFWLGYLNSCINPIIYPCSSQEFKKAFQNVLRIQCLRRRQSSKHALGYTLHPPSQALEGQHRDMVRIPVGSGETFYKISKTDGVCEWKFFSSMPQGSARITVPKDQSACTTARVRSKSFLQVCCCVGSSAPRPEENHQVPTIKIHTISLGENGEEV
In short: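 Male Sprague–Dawley rats (300–350 g) killed by cervical dislocation. Anococcygeus muscle mounted in a 20 mL bath of Krebs solution (pH 7.4), 37 °C, gassed with 5% CO₂/95% O₂. Resting tension 1.0 g. Equilibrated 1 h with Krebs renewal every 20 min. Cocaine, hydrocortisone and propranolol then added. pA₂ read out.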

Rattus norvegicus [2] = test: Antihypertensive activity in Sprague-Dawley rat assessed as change in mean arterial pressure at 5 mg/kg, iv
Rattus norvegicus [3] = test: Antihypertensive activity in Sprague-Dawley rat assessed as change in systolic arterial pressure at 5 mg/kg, iv
Rattus norvegicus [4] = test: Antihypertensive activity in Sprague-Dawley rat assessed as change in diastolic arterial pressure at 5 mg/kg, iv
Rattus norvegicus [5] = test: Antihypertensive activity in Sprague-Dawley rat assessed as time duration of hypotensive response at 5 mg/kg, iv
Rattus norvegicus [6] = test: Antihypertensive activity in Sprague-Dawley rat assessed as change in heart rate at 5 mg/kg, iv

Row | SMILES | pA2 [1] | Activity (Rattus norvegicus [2]) [%] | Activity (Rattus norvegicus [3]) [%] | Activity (Rattus norvegicus [4]) [%] | Time (Rattus norvegicus [5]) [min] | Activity (Rattus norvegicus [6]) [%]
1 | COc1ccc(CCNC(C)COc2c(C)cc(C#N)cc2C)cc1O.Cl (configuration not stated) | 5.61 | -11 | -8.2 | -14.2 | 4 | -6.4
2 | COc1cc(CCNC(C)COc2c(C)cc(Cl)cc2C)ccc1O.Cl (configuration not stated) | 8.6 | -20.2 | -12.1 | -25.1 | 61 | -6.6
3 | COc1ccc(CCNC(C)COc2c(C)cc(Cl)cc2C)cc1OC.Cl (configuration not stated) | 8.18 | -15.9 | -13.3 | -18.5 | 34 | -8.78
4 | COc1ccc(CCNC(C)COc2c(C)cc(Br)cc2C)cc1OC.Cl (configuration not stated) | 6.93 | -8.5 | -9.2 | -7.8 | 12 | -8.3
5 | COc1cc(CCNC(C)COc2c(C)cc(Br)cc2C)ccc1O.Cl (configuration not stated) | 9.94 | -15.5 | -7.6 | -19.1 | 23 | -1.7
6 | COc1ccc(CCNC(C)COc2c(C)cc(Br)cc2C)cc1O.Cl (configuration not stated) | 7.02 | -7.5 | -3.5 | -12.8 | 4 | -2.3
7 | COc1ccc(CCNC(C)COc2c(C)ccc(C)c2C)cc1OC.Cl (configuration not stated) | 7.71 | -27.1 | -17.4 | -34.2 | 57 | -16.6
8 | COc1cc(CCNC(C)COc2c(C)ccc(C)c2C)ccc1O.Cl (configuration not stated) | 8.02 | -14.6 | -7.9 | -20.5 | 80 | -0.96
9 | COc1cc(CCNC(C)COc2c(C)cc(C)cc2C)ccc1O.Cl (configuration not stated) | 8.86 | -45.92 | -36.45 | -48.99 | 205 | -23.52
10 | COc1ccc(CCNC(C)COc2c(C)cc(C)cc2C)cc1OC.Cl (configuration not stated) | 7.25 | -27.86 | -19.03 | -28.23 | 33 | -16.3
11 | COc1cc(CCNC(C)COc2c(C)cc(C#N)cc2C)ccc1O.Cl (configuration not stated) | 6.65 | -24.9 | -17.3 | -29.61 | 6 | -2.33
12 | COc1ccc(CCNC(C)COc2c(C)cccc2C)cc1OC.Cl (configuration not stated) | 8.07 | -30.4 | -19.79 | -26 | 120 | -16.04
